Laboratory results reported in ChEMBL document CHEMBL1124770, “Synthesis and pharmacological evaluation of amino, azido, and nitrogen mustard analogues of 10-substituted cannabidiol and 11- or 12-substituted delta 8-tetrahydrocannabinol” (1990).

Columns and labels:
Type in all cases: functional
[1] = tested on: Mus musculus; assay: Evaluated for reduction in spontaneous locomotor activity in mice at a dose of 100 mg/Kg administered intraventricularly
How it was run: (§1)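 Mice given intraventricular injection of 5 μL in ethanol/emulphor/saline (1:1:18). Spontaneous locomotor activity recorded as counts/10 min by previously reported methods, alongside vehicle and Δ9-THC controls. Mean ± SEM; ANOVA with Dunnett's t test, p < 0.05 two-tailed.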

[2] = tested on: Mus musculus; assay: Evaluated for hypothermic activity in mice at a dose of 150 mg/Kg administered intraventricularly
How it was run: (§2)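 Intraventricular injection in mice, 5 μL volume, in ethanol/emulphor/saline (1:1:18) vehicle. Change in body temperature (°C) recorded by previously reported methods, with vehicle and Δ9-THC controls. Mean ± SEM; ANOVA with Dunnett's t test versus control, p < 0.05 two-tailed.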

[3] = tested on: Mus musculus; assay: Evaluated for reduction in spontaneous locomotor activity in mice at a dose of 150 mg/Kg administered intraventricularly; how it was run: as §1
[4] = tested on: Mus musculus; assay: Evaluated for reduction in spontaneous locomotor activity in mice, at a dose of 0 mg/Kg administered intraventricularly; how it was run: as §1
[5] = tested on: Mus musculus; assay: Evaluated for hypothermic activity in mice at a dose of 100 mg/Kg administered intraventricularly; how it was run: as §2
[6] = tested on: Mus musculus; assay: Tail-flick latency was determined at a concentration of 0 mg/Kg administered intraventricularly
How it was run: (§3)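 Tail-flick latency (s) in mice after intraventricular injection (5 μL) of ethanol/emulphor/saline (1:1:18) vehicle, measured by previously reported methods. Mean ± SEM; ANOVA with Dunnett's t test, p < 0.05 two-tailed.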

[7] = tested on: Mus musculus; assay: Evaluated for hypothermic activity in mice at a dose of 0 mg/Kg administered intraventricularly; how it was run: as §2
[8] = tested on: Mus musculus; assay: Evaluated for hypothermic activity in mice at a dose of 0 mg/Kg.
How it was run: (§4)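 Mice dosed by tail-vein injection (0.1 mL/10 g) in ethanol/emulphor/saline (1:1:18). Body temperature change (°C) measured by previously reported methods. Vehicle and Δ9-THC positive controls run each day. Mean ± SEM; ANOVA with Dunnett's t test versus control, p < 0.05 two-tailed.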

[9] = tested on: Mus musculus; assay: Evaluated for catalepsy activity in mice and percentage immobility was determined at a concentration of 0 mg/Kg.
How it was run: (§5)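 Mice, single tail-vein injection (0.1 mL/10 g) in ethanol/emulphor/saline (1:1:18). Catalepsy scored by ring test as % immobility, per previously reported methods. Vehicle and Δ9-THC positive-control groups run in each daily experiment. Mean ± SEM; ANOVA with Dunnett's t test versus control, p < 0.05 two-tailed.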

[10] = tested on: Mus musculus; assay: Tail-flick latency was determined at a concentration of 0 mg/Kg.
How it was run: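 Antinociception in mice by tail-flick latency (s), per previously reported methods, after tail-vein injection (0.1 mL/10 g) in ethanol/emulphor/saline (1:1:18). Vehicle and Δ9-THC controls run daily. Mean ± SEM; ANOVA with Dunnett's t test, p < 0.05 two-tailed.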

[11] = tested on: Mus musculus; assay: Evaluated for hypothermic activity in mice at a dose of 3 mg/Kg.; how it was run: as §4
[12] = tested on: Mus musculus; assay: Evaluated for reduction in spontaneous locomotor activity in mice at a dose of 3 mg/Kg
How it was run: (§6)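 Tail-vein injection in mice (0.1 mL/10 g; ethanol/emulphor/saline 1:1:18). Spontaneous locomotor activity counted as counts/10 min, per previously reported methods. Daily vehicle and Δ9-THC positive controls. Mean ± SEM; ANOVA with Dunnett's t test, p < 0.05 two-tailed.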

[13] = tested on: Mus musculus; assay: Evaluated for reduction in spontaneous locomotor activity in mice at a dose of 5 mg/Kg; how it was run: as §6
[14] = tested on: Mus musculus; assay: Tail-flick latency was determined at a concentration of 3 mg/Kg.
How it was run: (§7)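 Mice, drug suspended in ethanol/emulphor/saline (1:1:18) and given by tail-vein injection (0.1 mL/10 g). Antinociception measured as tail-flick latency (s). Vehicle and Δ9-THC positive controls run in each daily experiment. Data given as mean ± SEM. ANOVA with Dunnett's t test against control, p < 0.05 (two-tailed).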

[15] = tested on: Mus musculus; assay: Evaluated for catalepsy activity in mice and percentage immobility was determined at a concentration of 5 mg/Kg.; how it was run: as §5
[16] = tested on: Mus musculus; assay: Tail-flick latency was determined at a concentration of 5 mg/Kg.; how it was run: as §7
[17] = tested on: Mus musculus; assay: Evaluated for catalepsy activity in mice and percentage immobility was determined at a concentration of 3 mg/kg.; how it was run: as §5
[18] = tested on: Mus musculus; assay: Evaluated for reduction in spontaneous locomotor activity in mice, at a dose of 0 mg/Kg; how it was run: as §6
[19] = tested on: Mus musculus; assay: Evaluated for hypothermic activity in mice at a dose of 5 mg/Kg.; how it was run: as §4
[20] = tested on: Mus musculus; assay: Evaluated for hypothermic activity in mice at a dose of 0 ug/Kg administered intraventricularly; how it was run: as §2
[21] = tested on: Mus musculus; assay: Evaluated for reduction in spontaneous locomotor activity in mice at a dose of 150 ug/Kg administered intraventricularly; how it was run: as §1
[22] = tested on: Mus musculus; assay: Tail-flick latency was determined at a concentration of 150 ug/Kg administered intraventricularly
How it was run: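 Mice, injected intraventricularly in 5 μL of ethanol/emulphor/saline (1:1:18) vehicle. Doses given as μg amounts. Antinociception read as tail-flick latency (s), alongside vehicle control. Values reported as mean ± SEM. ANOVA with Dunnett's t test versus control, significance at p < 0.05 (two-tailed).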

[23] = tested on: Mus musculus; assay: Evaluated for reduction in spontaneous locomotor activity in mice at a dose of 50 mg/Kg; how it was run: as §6
[24] = tested on: Mus musculus; assay: Evaluated for reduction in spontaneous locomotor activity in mice, at a dose of 0 ug/Kg administered intraventricularly; how it was run: as §1
[25] = tested on: Mus musculus; assay: Evaluated for catalepsy activity in mice and percentage immobility was determined at a concentration of 50 mg/Kg.; how it was run: as §5
[26] = tested on: Mus musculus; assay: Evaluated for hypothermic activity in mice at a dose of 150 ug/Kg administered intraventricularly; how it was run: as §2
[27] = tested on: Mus musculus; assay: Evaluated for hypothermic activity in mice at a dose of 50 mg/Kg.; how it was run: as §4
[28] = tested on: Mus musculus; assay: Tail-flick latency was determined at a concentration of 0 ug/Kg administered intraventricularly; how it was run: as §3
[29] = tested on: Mus musculus; assay: Tail-flick latency was determined at a concentration of 50 mg/Kg.; how it was run: as §7

## C=C(CN(CCCl)CCCl)[C@@H]1CCC(C)=CC1c1c(O)cc(CCCCC)cc1O (stereo partly drawn)
[1]
  Spont activity: 81 Counts 10min-1
[2]
  Temperature: <-3.8 °C
[3]
  Spont activity: 75 Counts 10min-1
[4]
  Spont activity: 90 Counts 10min-1
[5]
  Temperature: -1.8 °C
[6]
  Tail flick latency: -0.2 s
[7]
  Temperature: -1.1 °C

## CCCCCc1cc(O)c2c(c1)OC(C)(CNCC)[C@@H]1CC=C(C)CC21 (stereo partly drawn)
[8]
  Temperature: -0.9 °C
[9]
  Immobility: 13%
[10]
  Tail flick latency: 1 s
[11]
  Temperature: -1.5 °C
[12]
  Spont activity: 35 Counts 10min-1
[13]
  Spont activity: 35 Counts 10min-1
[14]
  Tail flick latency: <2.8 s
[15]
  Immobility: 16%
[16]
  Tail flick latency: 2.2 s
[17]
  Immobility: 20%
[18]
  Spont activity: 52 Counts 10min-1
[19]
  Temperature: -0.7 °C

## CCCCCc1cc(O)c2c(c1)OC(C)(C)[C@@H]1CC=C(CN(CCCl)CCCl)CC21 (stereo partly drawn)
[8]
  Temperature: -0.8 °C
[20]
  Temperature: -1.5 °C
[21]
  Spont activity: 70 Counts 10min-1
[22]
  Tail flick latency: 0 s
[9]
  Immobility: 4%
[10]
  Tail flick latency: 0.7 s
[23]
  Spont activity: <27 Counts 10min-1
[24]
  Spont activity: 87 Counts 10min-1
[25]
  Immobility: <24%
[26]
  Temperature: -1.7 °C
[27]
  Temperature: <-3.8 °C
[28]
  Tail flick latency: 0.2 s
[18]
  Spont activity: 56 Counts 10min-1
[29]
  Tail flick latency: -0.6 s
